Screening data deposited in PubChem by Johns Hopkins Ion Channel Center.
KCNK9 inh: KCNK9 potassium channel inhibitors, primary screen, HEK293 cells, thallium flux; B-score at 10 µM; actives 1.2% (n = 310,000); AID 488922, 2010; FluxOR thallium flux fluorescence; stronger effect = lower value;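 active means ratio B-score over 3 SD below the library mean, with starting fluorescence within 5 SD of its mean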;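 further: negative B-score means less thallium flux so channel inhibition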
Kir21 inh: inhibitors of mouse Kir2.1 inward-rectifier potassium channel; B-score at 10 µM; actives 0.85% (n = 310,000); HEK293-Kir2.1, FluxOR thallium flux fluorescence; stronger effect = lower value; Inward rectifier potassium channel 2 (Mus musculus), P35561;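 active means fluorescence ratio B-score at or below minus 3 SD of library scores, with starting-brightness B-score within 2 SD, cut at about -4.2 in these data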;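 further: channel flux triggered by added potassium and thallium sulfate stimulus; B-score of peak minus minimum fluorescence over baseline after thallium stimulus; more negative B-score means stronger Kir2.1 block with less thallium influx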
Target sequence (P35561 whole entry, looked up): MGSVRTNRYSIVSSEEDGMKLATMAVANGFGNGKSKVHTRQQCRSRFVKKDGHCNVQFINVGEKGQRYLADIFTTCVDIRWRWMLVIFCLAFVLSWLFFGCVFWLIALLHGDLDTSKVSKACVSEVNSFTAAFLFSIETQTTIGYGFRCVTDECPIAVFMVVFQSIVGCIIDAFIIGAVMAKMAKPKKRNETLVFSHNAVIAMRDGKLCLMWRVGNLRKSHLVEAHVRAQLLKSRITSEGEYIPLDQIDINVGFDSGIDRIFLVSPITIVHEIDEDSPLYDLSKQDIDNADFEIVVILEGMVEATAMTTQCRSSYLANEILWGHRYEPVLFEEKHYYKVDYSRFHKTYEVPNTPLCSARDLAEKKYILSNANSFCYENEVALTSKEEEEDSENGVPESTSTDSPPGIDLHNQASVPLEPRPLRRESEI
hERG protect: hERG rescue from dofetilide block, primary screen, cell-based, CHO-hERG, FluxOR thallium flux, dofetilide IC70; dofetilide IC70 present; activation (rescue from dofetilide block), less the hit threshold, % at 10 µM; actives 0.51% (n = 310,000);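 active means activation above the mean of controls blocked by dofetilide plus 5 SD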;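 further: thallium influx through hERG after potassium depolarization seen as dye fluorescence rise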
KCNK3 inh: human KCNK3 channel inhibitors, primary screen, CHO cells, FluxOR thallium flux, B-score. FluxOR fluorescence; stronger effect = lower value. B-score at 10 µM. Potassium channel subfamily K member 3 (Homo sapiens), O14649. actives 0.84% (n = 340,000);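 active means B-score under library mean minus 4 SD, starting fluorescence ratio at most library mean plus 5 SD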;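 further: more negative B-score means stronger inhibition of thallium flux through KCNK3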
KCNQ1 act: potentiators or activators of KCNQ1 channel, primary screen, cell-based, thallium flux, high-throughput; CHO-K1 KCNQ1, thallium flux FluxOR fluorescence; stronger effect = higher value; B-score at 10 µM; actives 0.35% (n = 310,000); AID 2648, 2010;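 active means fluorescence ratio B-score, a plate-corrected score, at least three library SD, with initial intensity B-score within 5 SD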
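assay system = CHO-K1 cells stably expressing KCNQ1 | medium = assay buffer, equal DMSO in all wells | timing = 37 °C overnight plating, 90-min dark dye load, 20-min compound pretreatment | measured by = kinetic FluxOR thallium fluorescence, 10-s 1-Hz baseline, 110-s post-stimulus read | measure = fluorescence change relative to baseline, converted to B score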
KCNQ1 block: inhibitors of human KCNQ1 channel, primary screen, cell-based, thallium flux, high-throughput | CHO-K1 KCNQ1, FluxOR thallium flux fluorescence; stronger effect = higher value | AID 2642, 2010 | actives 1.3% (n = 310,000) | Potassium voltage-gated channel subfamily KQT member 1 (Homo sapiens), P51787 | B-score at 10 µM;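 active means compounds whose thallium flux B-score, printed positive for inhibition, exceeds three library SD while starting fluorescence stays within three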;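 further: channel opened by potassium depolarization with thallium stimulus after 20 min compound exposure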
KCNQ1 block val: KCNQ1 potassium channel inhibitors, confirmation, cell-based, Tl flux, duplicate. shares compounds with KCNQ1 block. actives 93% (n = 1,600). KCNQ1 cell line, FluxOR thallium flux fluorescence. AID 588353, 2011. inhibition, % at 10 µM;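 active means primary screen active, with duplicate mean exceeding buffer control mean plus 3 SD of buffer wells, cut at about 28% in these data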
CHO Tl flux: thallium flux effects in parental CHO cells, counter-screen for KCNQ1 inhibitor project, cell-based, Tl flux; AID 588366, 2011; actives 21% (n = 1,600); parental CHO-K1, FluxOR thallium flux fluorescence ratio; stronger effect = lower value; zero means no signal rise above baseline; fluorescence ratio (Tl flux) at 10 µM; shares compounds with KCNQ1 block;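 active means mean of duplicate thallium-flux fluorescence ratios in parental host cells more than 5 SD below the buffer control mean, cut at about 0.38 in these data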;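 further: ratio is peak minus minimum fluorescence divided by baseline fluorescence; actives read low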
KCNQ1 APC inh: KCNQ1 channel inhibitors, confirmation, orthogonal assay, cell-based, automated electrophysiology; KCNQ1-CHO cells, automated patch clamp current; actives 20% (n = 490); shares compounds with KCNQ1 block; calls only at 10 µM;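 active means KCNQ1 current drop exceeding 3 SD of negative control wells, seen in both duplicate runs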;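 further: steady state current during a 2 s step from -80 to +40 mV; negative values mean current inhibition and positive values mean potentiation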
KCNQ2 spec: KCNQ2 channel inhibition, selectivity assay for KCNQ1 inhibitor project, cell-based; KCNQ2 cells, FluxOR thallium flux fluorescence; inhibition, % at 10 µM; actives 71% (n = 1,600); shares compounds with KCNQ1 block;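 active means mean percent inhibition of the KCNQ2 thallium signal more than 5 SD above the buffer-only control wells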;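 further: KCNQ2 expressed in CHO cells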
KCNQ1-KCNE1 inh: KCNQ1/KCNE1 channel inhibition, selectivity assay for KCNQ1 inhibitor project, CHO-K1 cells, thallium flux, FluxOR; shares compounds with KCNQ1 block; FluxOR thallium flux fluorescence; inhibition, % at 10 µM; actives 77% (n = 1,600); AID 652147, 2013;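 active means mean percent inhibition of duplicate wells above the buffer-only control mean plus 3 SD of those controls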
Numbers stand for hits; – = inactive; · = no result given; + = active, no number. Shown are actives, neighbours in structure and some others; about 3.8% of the full set was active somewhere.

SMILES	KCNK9 inh	Kir21 inh	hERG protect	KCNK3 inh	KCNQ1 act	KCNQ1 block	KCNQ1 block val	CHO Tl flux	KCNQ2 spec	KCNQ1-KCNE1 inh	others
CCCCC(=O)OCC(=O)N1N=C(c2c[nH]c3ccccc23)C(O)C1c1ccc(OC)cc1 (stereo not given)	–	–	–	–	–	–	·	·	·	·
Cc1cccc(C)c1OCc1cc(C(=O)N2CCC(c3ccccc3)CC2)no1	–	–	–	–	–	9	119	–	110%	168%	KCNQ1 APC inh=–
Clc1cc(Br)ccc1OCCCNCc1ccccc1	–	-10	–	–	–	7	68	–	90%	–
CCCSc1nsc(NC(=O)Nc2ccc(F)cc2F)n1	–	–	–	–	–	11	58	–	–	–
Cc1ccc(N(CC(=O)Nc2ccc(Br)c(C)c2)S(=O)(=O)c2c(C)[nH]c(=O)[nH]c2=O)cc1	–	–	–	–	–	–	·	·	·	·
N#Cc1ccc(Oc2cccnc2)cc1C#N	–	–	–	–	–	–	·	·	·	·
CCn1c(=O)c(CCC(=O)NCCN2CCOCC2)c(C)c2c(C)nn(-c3ccccc3)c21	–	–	–	–	–	–	·	·	·	·
CC(NC(=O)Nc1nnc(C(F)(F)F)s1)(C(F)(F)F)C(F)(F)F	–	–	–	–	–	7	–	–	–	–
OCCN=C1CCCc2c1[nH]c1ccc(Br)cc21	–	–	–	–	–	–	·	·	·	·
CCn1c(=O)c(CCC(=O)N2CCN(c3ccccn3)CC2)c(C)c2c(C)nn(-c3ccccc3)c21	–	–	–	–	–	7	48	–	93%	80%
CC(C)NC(=O)Nc1cccc(Cl)c1	–	–	–	–	–	–	·	·	·	·
CC1(C)CC(=O)C2=C(C1)Nc1ccccc1NC2	–	–	–	–	–	7	–	–	–	–
C=CCN=C1CCCc2c1[nH]c1ccc(C)cc21	–	–	–	–	–	6	54	–	–	46%
Cc1ccc(C)n1-n1cnc2sc3c(c2c1=O)CCC3	–	–	–	–	–	–	·	·	·	·
Cc1ccc(S(=O)(=O)N2CCOC23CCN(C(=O)C(=O)NCCC(C)C)CC3)cc1	–	–	–	–	–	–	·	·	·	·
O=C1N(Cc2cccc(Cl)c2)C[C@@H]2C[C@@H](c3cccn3-c3ccccn3)N3CCC[C@@]123	–	–	–	–	–	6	65.0	–	63.3%	46.5%
